# Experimental data taken from article PMC5855950 (RNA, 2018).
# Legend:
# [1] = system: EGFPCAG78-expressing HEK293 cells; assay: LDH assay: suppression of death of EGFPCAG78-expressing HEK293 cells; assay type: cell-based, human; settings: scrambled control, Supplemental Fig. S1
# How it was run: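 HEK293 cells were grown in DMEM with 10% FBS at 37°C and 5% CO2 and seeded at 1 × 10^5 per well. They were lipofected with pEGFPCAG78, and TAT-peptide was added immediately after at 0.1–25 µM (8 levels). LDH activity in the medium was read at 72 h and normalised to the no-peptide control. IC50 came from variable-slope nonlinear regression; at least 3 repeats.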
# HBB mRNA = assay: Real-time PCR: HBB mRNA expression in HEK293 cells; assay type: cell-based, human; settings: three repeats
# How it was run: (§1)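 RNA was extracted from HEK293 cells with TRIzol. One µg was reverse transcribed using random hexamer primers. GADD45A and HBB transcripts were quantified with TaqMan gene expression probes on a real-time PCR system.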
# DsRedCAG250 Drosophila = assay: Climbing ability assay, DsRedCAG250 Drosophila; assay type: in vivo; settings: 100 µM at third instar larval stage; elav>DsRedCAG250 flies at 5, 10 and 15 dpe
# How it was run: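 Flies carried elav-GAL4 and UAS-DsRedCAG250 and were reared at 25°C. Larval dosing was a 2 h feed of third instar larvae on peptide in 2% sucrose at room temperature, with climbing tested at 5, 10 and 15 dpe. Adult dosing: 5 or 10 dpe flies were starved 8 h, then fed overnight on peptide-sucrose filter paper, and tested at 10 or 15 dpe.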
# GADD45A mRNA = assay: Real-time PCR: GADD45A mRNA expression in HEK293 cells; assay type: cell-based, human; settings: three repeats
# How it was run: as §1
# Htt-exon1Q93 Drosophila = assay: Pseudopupil assay, Htt-exon1Q93 Drosophila; assay type: in vivo; settings: 100 µM at third instar larval stage, 1 dpe adults
# How it was run: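 Flies were raised at 21.5°C. Third instar larvae fed 2 h at room temperature on peptide in 2% sucrose solution. Rhabdomeres per ommatidium were counted by pseudopupil assay at 1 dpe for Htt-exon1Q93 flies and 12 dpe for flMJDQ84 flies. Experiments were repeated at least three times (n = 10 fly heads), as mean ± SEM, one-way ANOVA with Tukey test.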
sequence,measurement,setting,value
YGRKKRRQRRRGGEDIKSRVEAASILYFIKKK [TAT-BIND-S],effect on cell death,[1],did not suppress or elicit cell death
same,HBB mRNA expression,HBB mRNA,no significant change
same,"climbing defects, larval treatment",DsRedCAG250 Drosophila,had no effect
same,GADD45A mRNA expression,GADD45A mRNA,no significant change
same,"retinal degeneration, Htt-exon1Q93",Htt-exon1Q93 Drosophila,but not TAT-BIND-S
